Reference: ChEMBL document CHEMBL4715736, “Identification of anticancer agents based on the thieno[2,3-b]pyridine and 1H-pyrazole molecular scaffolds” (2016)

Columns and labels:
Type in all cases: functional
[1] = tested on: NCI-H322M; experiment: Growth inhibition of human NCI-H322M cells assessed as cell growth at 100 uM incubated for 48 hrs by sulforhodamine B assay relative to control; conditions: read-out: Activity
[2] = tested on: SK-MEL-28; experiment: Growth inhibition of human SK-MEL-28 cells assessed as cell growth at 1 uM incubated for 48 hrs by sulforhodamine B assay relative to control; conditions: read-out: Activity
[3] = tested on: TK-10; experiment: Growth inhibition of human TK-10 cells assessed as cell growth at 1 uM incubated for 48 hrs by sulforhodamine B assay relative to control; conditions: read-out: Activity
[4] = tested on: DU-145; experiment: Growth inhibition of human DU-145 cells assessed as cell growth at 0.01 uM incubated for 48 hrs by sulforhodamine B assay relative to control; conditions: read-out: Activity
Procedure, shortened: (§1)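 NCI Developmental Therapeutics Program NCI60 panel. Compounds that were active in the 10 µM one-dose screen went on to dose–response testing. Growth at each concentration is expressed relative to untreated control (100%). GI50 (concentration giving 50% of maximal inhibition of proliferation) and TGI (concentration giving total growth inhibition) were derived from the curves.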

[5] = tested on: SR; experiment: Growth inhibition of human SR cells assessed as cell growth at 1 uM incubated for 48 hrs by sulforhodamine B assay relative to control; conditions: read-out: Activity
[6] = tested on: SK-OV-3; experiment: Growth inhibition of human SK-OV-3 cells assessed as cell growth at 0.01 uM incubated for 48 hrs by sulforhodamine B assay relative to control; conditions: read-out: Activity
[7] = tested on: A549; experiment: Growth inhibition of human A549/ATCC cells assessed as cell growth at 0.1 uM incubated for 48 hrs by sulforhodamine B assay relative to control; conditions: read-out: Activity; procedure, shortened: as §1
[8] = tested on: KM12; experiment: Growth inhibition of human KM12 cells assessed as cell growth at 0.01 uM incubated for 48 hrs by sulforhodamine B assay relative to control; conditions: read-out: Activity
[9] = tested on: NCI-H522; experiment: Growth inhibition of human NCI-H522 cells assessed as cell growth at 100 uM incubated for 48 hrs by sulforhodamine B assay relative to control; conditions: read-out: Activity
[10] = tested on: UO-31; experiment: Growth inhibition of human UO-31 cells incubated for 48 hrs by sulforhodamine B assay; conditions: for CC50: read-out: LC50 (the source's name)
Procedure, shortened: (§2)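 NCI DTP 60-line human tumour panel. Dose-response curves were run only for ligands active in the initial 10 µM screen. GI50 (concentration giving 50% of maximal inhibition of proliferation) and TGI (concentration giving total growth inhibition) were derived from these curves.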

[11] = tested on: A549; experiment: Growth inhibition of human A549/ATCC cells assessed as cell growth at 1 uM incubated for 48 hrs by sulforhodamine B assay relative to control; conditions: read-out: Activity; procedure, shortened: as §1
[12] = tested on: COLO 205; experiment: Growth inhibition of human COLO 205 cells incubated for 48 hrs by sulforhodamine B assay; procedure, shortened: as §1
[13] = tested on: K562; experiment: Growth inhibition of human K562 cells incubated for 48 hrs by sulforhodamine B assay
Procedure, shortened: (§3)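 NCI60 panel at the NCI Developmental Therapeutics Program. Only compounds active in the 10 µM screen went to dose-response testing. GI50, the concentration giving 50% of maximal inhibition of proliferation, and TGI, the concentration giving total growth inhibition, were derived from the dose-response curves.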

[14] = tested on: UO-31; experiment: Growth inhibition of human UO-31 cells assessed as cell growth at 1 uM incubated for 48 hrs by sulforhodamine B assay relative to control; conditions: read-out: Activity
[15] = tested on: A498; experiment: Growth inhibition of human A498 cells assessed as cell growth at 0.01 uM incubated for 48 hrs by sulforhodamine B assay relative to control; conditions: read-out: Activity; procedure, shortened: as §1
[16] = tested on: MDA-MB-231; experiment: Growth inhibition of human MDA-MB-231 cells assessed as cell growth at 100 uM incubated for 48 hrs by sulforhodamine B assay relative to control; conditions: read-out: Activity
[17] = tested on: HCC 2998; experiment: Growth inhibition of human HCC 2998 cells assessed as cell growth at 1 uM incubated for 48 hrs by sulforhodamine B assay relative to control; conditions: read-out: Activity; procedure, shortened: as §1
[18] = tested on: SK-OV-3; experiment: Growth inhibition of human SK-OV-3 cells assessed as cell growth at 0.1 uM incubated for 48 hrs by sulforhodamine B assay relative to control; conditions: read-out: Activity
[19] = tested on: KM12; experiment: Growth inhibition of human KM12 cells incubated for 48 hrs by sulforhodamine B assay; procedure, shortened: as §3
[20] = tested on: HCC 2998; experiment: Growth inhibition of human HCC 2998 cells assessed as cell growth at 100 uM incubated for 48 hrs by sulforhodamine B assay relative to control; conditions: read-out: Activity; procedure, shortened: as §1
[21] = tested on: SF-539; experiment: Growth inhibition of human SF-539 cells assessed as cell growth at 0.1 uM incubated for 48 hrs by sulforhodamine B assay relative to control; conditions: read-out: Activity
[22] = tested on: A498; experiment: Growth inhibition of human A498 cells assessed as cell growth at 1 uM incubated for 48 hrs by sulforhodamine B assay relative to control; conditions: read-out: Activity; procedure, shortened: as §1
[23] = tested on: U-251; experiment: Growth inhibition of human U-251 cells assessed as cell growth at 100 uM incubated for 48 hrs by sulforhodamine B assay relative to control; conditions: read-out: Activity
[24] = tested on: K562; experiment: Growth inhibition of human K562 cells assessed as cell growth at 0.01 uM incubated for 48 hrs by sulforhodamine B assay relative to control; conditions: read-out: Activity
[25] = tested on: MDA-MB-468; experiment: Growth inhibition of human MDA-MB-468 cells incubated for 48 hrs by sulforhodamine B assay; conditions: for CC50: read-out: LC50 (the source's name); procedure, shortened: as §3
[26] = tested on: 786-0; experiment: Growth inhibition of human 786-0 cells incubated for 48 hrs by sulforhodamine B assay; conditions: for CC50: read-out: LC50 (the source's name); procedure, shortened: as §1
[27] = tested on: M14; experiment: Growth inhibition of human M14 cells assessed as cell growth at 0.1 uM incubated for 48 hrs by sulforhodamine B assay relative to control; conditions: read-out: Activity
[28] = tested on: SR; experiment: Growth inhibition of human SR cells incubated for 48 hrs by sulforhodamine B assay; procedure, shortened: as §2
[29] = tested on: BT-549; experiment: Growth inhibition of human BT-549 cells assessed as cell growth at 1 uM incubated for 48 hrs by sulforhodamine B assay relative to control; conditions: read-out: Activity
[30] = tested on: NCI-H460; experiment: Growth inhibition of human NCI-H460 cells assessed as cell growth at 100 uM incubated for 48 hrs by sulforhodamine B assay relative to control; conditions: read-out: Activity
[31] = tested on: DU-145; experiment: Growth inhibition of human DU-145 cells incubated for 48 hrs by sulforhodamine B assay; conditions: for CC50: read-out: LC50 (the source's name); procedure, shortened: as §1
[32] = tested on: T47D; experiment: Growth inhibition of human T47D cells assessed as cell growth at 0.1 uM incubated for 48 hrs by sulforhodamine B assay relative to control; conditions: read-out: Activity
[33] = tested on: SK-MEL-5; experiment: Growth inhibition of human SK-MEL-5 cells assessed as cell growth at 0.1 uM incubated for 48 hrs by sulforhodamine B assay relative to control; conditions: read-out: Activity
[34] = tested on: PC-3; experiment: Growth inhibition of human PC-3 cells incubated for 48 hrs by sulforhodamine B assay; procedure, shortened: as §2
[35] = tested on: UACC-62; experiment: Growth inhibition of human UACC-62 cells assessed as cell growth at 100 uM incubated for 48 hrs by sulforhodamine B assay relative to control; conditions: read-out: Activity

**Q.** What does the source list for Cc1ccc(NC(=O)c2sc3nc4c(cc3c2N)C(=O)CCC4)cc1C?
**A.** growth at 100 µM [1]: 37%; growth at 1 µM [2]: 51%; growth at 1 µM [3]: 52%; growth at 0.01 µM [4]: 104%; growth at 1 µM [5]: 25%; growth at 0.01 µM [6]: 103%; growth at 0.1 µM [7]: 98%; growth at 0.01 µM [8]: 98%; growth at 100 µM [9]: -13%; GI50 [10]: 0.0505 µM; TGI [10]: > 100 µM; CC50 [10]: > 100 µM; growth at 1 µM [11]: 40%; GI50 [12]: 0.272 µM; LC50 (concentration killing 50% of cells) [12]: ≥ 100 µM; TGI [12]: 11.4 µM; GI50 [13]: 0.468 µM; LC50 (concentration killing 50% of cells) [13]: > 100 µM; TGI [13]: 35 µM; growth at 1 µM [14]: 42%; growth at 0.01 µM [15]: 89%; growth at 100 µM [16]: 24%; growth at 1 µM [17]: 57%; growth at 0.1 µM [18]: 107%; GI50 [19]: 0.479 µM; LC50 [19]: > 100 µM; TGI [19]: > 100 µM; growth at 100 µM [20]: 5%; growth at 0.1 µM [21]: 90%; growth at 1 µM [22]: -17%; growth at 100 µM [23]: -9%; growth at 0.01 µM [24]: 114%; GI50 [25]: 0.229 µM; CC50 [25]: > 100 µM; GI50 [26]: 0.614 µM; TGI [26]: > 100 µM; CC50 [26]: > 100 µM; growth at 0.1 µM [27]: 86%; GI50 [28]: 0.499 µM; LC50 [28]: > 100 µM; TGI [28]: 26.8 µM; growth at 1 µM [29]: 49%; growth at 100 µM [30]: -9%; GI50 [31]: 0.602 µM; TGI [31]: > 100 µM; CC50 [31]: > 100 µM; growth at 0.1 µM [32]: 97%; growth at 0.1 µM [33]: 90%

**Q.** How did the growth at 100 µM [1] turn out when CCc1cccc(C)c1NC(=O)c1sc2nc3c(cc2c1N)C(=O)CCC3 was run?
**A.** 21%

**Q.** What about the growth at 1 µM [2] of the same compound?
**A.** 48%

**Q.** What about the growth at 0.01 µM [4] of the same compound?
**A.** 101%

**Q.** And the growth at 1 µM [5]?
**A.** 17%

**Q.** What about the growth at 0.1 µM [7] of the same compound?
**A.** 93%

**Q.** And the growth at 0.01 µM [8]?
**A.** 96%

**Q.** What about the GI50 [10] of the same compound?
**A.** 0.0982 µM

**Q.** And the TGI [10]?
**A.** ≥ 100 µM

**Q.** And the CC50 [10]?
**A.** > 100 µM

**Q.** What about the GI50 [34] of the same compound?
**A.** 0.454 µM

**Q.** And the TGI [34]?
**A.** > 100 µM

**Q.** What about the CC50 ([34]; read-out: LC50 (the source's name)) of the same compound?
**A.** > 100 µM

**Q.** What about the growth at 1 µM [11] of the same compound?
**A.** 37%

**Q.** What about the GI50 [12] of the same compound?
**A.** 0.278 µM

**Q.** And the GI50 [13]?
**A.** 0.341 µM

**Q.** What about the LC50 (concentration killing 50% of cells) [13] of the same compound?
**A.** ≥ 100 µM

**Q.** What about the TGI [13] of the same compound?
**A.** 15.8 µM

**Q.** And the growth at 1 µM [14]?
**A.** 37%

**Q.** And the growth at 0.01 µM [15]?
**A.** 80%

**Q.** What about the growth at 100 µM [16] of the same compound?
**A.** 24%

**Q.** And the growth at 1 µM [17]?
**A.** 55%

**Q.** And the GI50 [19]?
**A.** 0.413 µM

**Q.** What about the LC50 [19] of the same compound?
**A.** > 100 µM

**Q.** And the TGI [19]?
**A.** > 100 µM

**Q.** And the growth at 100 µM [20]?
**A.** 10%

**Q.** What about the growth at 0.1 µM [21] of the same compound?
**A.** 89%

**Q.** What about the growth at 1 µM [22] of the same compound?
**A.** -16%

**Q.** What about the growth at 100 µM [23] of the same compound?
**A.** 4%

**Q.** What about the growth at 0.01 µM [24] of the same compound?
**A.** 92%

**Q.** What about the GI50 [25] of the same compound?
**A.** 0.261 µM

**Q.** What about the TGI [25] of the same compound?
**A.** 60.6 µM

**Q.** What about the CC50 [25] of the same compound?
**A.** > 100 µM

**Q.** What about the GI50 [26] of the same compound?
**A.** 0.542 µM

**Q.** And the TGI [26]?
**A.** > 100 µM

**Q.** What about the CC50 [26] of the same compound?
**A.** > 100 µM

**Q.** What about the growth at 0.1 µM [27] of the same compound?
**A.** 92%

**Q.** What about the GI50 [28] of the same compound?
**A.** 0.403 µM

**Q.** What about the LC50 [28] of the same compound?
**A.** > 100 µM

**Q.** What about the TGI [28] of the same compound?
**A.** ≥ 100 µM

**Q.** And the growth at 100 µM [30]?
**A.** -33%

**Q.** What about the growth at 100 µM [35] of the same compound?
**A.** 14%

**Q.** What about the GI50 [31] of the same compound?
**A.** 0.454 µM

**Q.** And the TGI [31]?
**A.** > 100 µM

**Q.** And the CC50 [31]?
**A.** > 100 µM

**Q.** What about the growth at 0.1 µM [32] of the same compound?
**A.** 91%

**Q.** And the growth at 0.1 µM [33]?
**A.** 89%
